From ChEMBL document CHEMBL1128498, “Synthesis and antitumor activity of various 6-demethylmitomycins and 6-demethyl-6-halomitomycins” (1995)

Experiments:
Mus musculus [1] = species: Mus musculus; experiment: 50% inhibition of solid tumor growth (Sarcoma 180 cells) in mice; format: functional
How it was run: (§1)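 Sarcoma 180 cells inoculated sc into the axillary region of ddY mice on day 0; compound given iv on day 1. Tumor volume compared treated versus control (T/C). ED50 is the dose giving 50% inhibition of tumor growth, from the dose-response curve. Optimal dose also recorded.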

Mus musculus [2] = species: Mus musculus; experiment: T/C value was measured as tumor volume in the treated versus control mice.; format: functional; how it was run: as §1
[3] = Optimal dose was measured against sarcoma 180 cell in mice; format: functional, Mus musculus; how it was run: as §1
HeLa = experiment: Inhibition of HeLa S3 cell growth relative to mitomycin C action (ratio of IC50 values); format: functional, Homo sapiens
How it was run: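 HeLa S3 cells plated on day 0 and exposed to drug for 1 h on day 1. IC50 is the concentration giving 50% growth inhibition, taken from the concentration-response curve. Reported as IC50 of test compound divided by IC50 of mitomycin C.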

In the case of CO[C@@]12[C@H](COC(N)=O)C3=C(C(=O)C=C(N)C3=O)N1C[C@@H]1N[C@@H]12, the ED50 (Mus musculus [1]) is reported as 2.6 mg/kg, the T/C (Mus musculus [2]) is reported as 0.25 and the OD [3] is reported as 5 mg/kg. The IC50 ratio (HeLa) was 3.2.
With CO[C@@]12[C@H](COC(N)=O)C3=C(C(=O)C(Cl)=C(N)C3=O)N1C[C@H]1[C@@H]2N1C (stereo not given in full) the ED50 (Mus musculus [1]) was 2.3 mg/kg, the T/C (Mus musculus [2]) was 0.11 and the OD [3] was 4 mg/kg. For the same molecule, the IC50 ratio (HeLa) was 0.76.
With COC1=C(C)C(=O)C2=C(C1=O)[C@@H](COC(N)=O)[C@@]1(OC)[C@H]3N[C@H]3CN21 [MITOMYCIN A] the ED50 (Mus musculus [1]) was 1.3 mg/kg, the T/C (Mus musculus [2]) was 0.2 and the OD [3] was 1.8 mg/kg. The IC50 ratio (HeLa) was 0.0035.
CC1=C(N)C(=O)C2=C(C1=O)N1C[C@H]3[C@H](N3C)[C@]1(O)[C@H]2COC(N)=O (stereo not given in full) showed a T/C (Mus musculus [2]) of 0.59, an OD [3] of 100 mg/kg and an IC50 ratio (HeLa) greater than 20.
Work on CN1[C@H]2[C@@H]1CN1C3=C(C(=O)C(N)=C(Cl)C3=O)[C@H](COC(N)=O)[C@@]21O (stereo not given in full) yielded an ED50 (Mus musculus [1]) of 17 mg/kg, a T/C (Mus musculus [2]) of 0.43 and an OD [3] of 20 mg/kg. It also gave an IC50 ratio (HeLa) greater than 20.
In the case of CN1[C@H]2[C@@H]1CN1C3=C(C(=O)C(N)=C(Br)C3=O)[C@H](COC(N)=O)[C@@]21O (stereo not given in full), the T/C (Mus musculus [2]) is reported as 0.55, the OD [3] is reported as 30 mg/kg and the IC50 ratio (HeLa) is reported as greater than 35.
For COC1=C(Br)C(=O)C2=C(C1=O)[C@@H](COC(N)=O)[C@@]1(OC)[C@H]3N[C@H]3CN21, the ED50 (Mus musculus [1]) was 8.4 mg/kg, the T/C (Mus musculus [2]) was 0.47 and the OD [3] was 14 mg/kg. For the same molecule, the IC50 ratio (HeLa) was 1.9.
Molecule CO[C@@]12[C@H](COC(N)=O)C3=C(C(=O)C(C)=C(N)C3=O)N1C[C@@H]1N[C@@H]12 [MITOMYCIN] has an ED50 (Mus musculus [1]) of 1.6 mg/kg, a T/C (Mus musculus [2]) of 0.27 and an OD [3] of 3.1 mg/kg. It also gave an IC50 ratio (HeLa) of 0.49.
For COC1=C(Br)C(=O)C2=C(C1=O)[C@H](COC(N)=O)[C@@]1(O)[C@@H]3[C@H](CN21)N3C (stereo not given in full), the ED50 (Mus musculus [1]) was 22 mg/kg, the T/C (Mus musculus [2]) was 0.44 and the OD [3] was 30 mg/kg. For the same molecule, the IC50 ratio (HeLa) was greater than 3.7.
Work on CO[C@@]12[C@H](COC(N)=O)C3=C(C(=O)C(Cl)=C(N)C3=O)N1C[C@@H]1N[C@@H]12 yielded an ED50 (Mus musculus [1]) of 1.4 mg/kg, a T/C (Mus musculus [2]) of 0.14 and an OD [3] of 2.7 mg/kg. For the same molecule, the IC50 ratio (HeLa) was 0.37.
With COC1=C(Cl)C(=O)C2=C(C1=O)[C@H](COC(N)=O)[C@@]1(O)[C@@H]3[C@H](CN21)N3C (stereo not given in full) the T/C (Mus musculus [2]) was 0.62, the OD [3] was 20 mg/kg and the IC50 ratio (HeLa) was 11.
Molecule COC1=C(Cl)C(=O)C2=C(C1=O)[C@@H](COC(N)=O)[C@@]1(OC)[C@H]3N[C@H]3CN21 has an IC50 ratio (HeLa) of 2.5.
With COC1=C(Br)C(=O)C2=C(C1=O)[C@@H](COC(N)=O)[C@@]1(OC)[C@@H]3[C@H](CN21)N3C (stereo not given in full) the T/C (Mus musculus [2]) was 0.97, the OD [3] was 14 mg/kg and the IC50 ratio (HeLa) was greater than 4.8.
In the case of CN1[C@H]2[C@@H]1CN1C3=C(C(=O)C(N)=CC3=O)[C@H](COC(N)=O)[C@@]21O (stereo not given in full), the ED50 (Mus musculus [1]) is reported as 33 mg/kg, the T/C (Mus musculus [2]) is reported as 0.26 and the OD [3] is reported as 100 mg/kg. It also gave an IC50 ratio (HeLa) greater than 71.
Molecule COC1=C(C)C(=O)C2=C(C1=O)[C@@H](COC(N)=O)[C@@]1(OC)[C@@H]3[C@H](CN21)N3C (stereo not given in full) [N-METHYL-MITOMYCIN A] has an ED50 (Mus musculus [1]) of 6.5 mg/kg, a T/C (Mus musculus [2]) of 0.32 and an OD [3] of 8 mg/kg. It also gave an IC50 ratio (HeLa) of less than 0.031.
Work on COC1=CC(=O)C2=C(C1=O)[C@H](COC(N)=O)[C@@]1(O)[C@@H]3[C@H](CN21)N3C (stereo not given in full) yielded an ED50 (Mus musculus [1]) of 11 mg/kg, a T/C (Mus musculus [2]) of 0.31 and an OD [3] of 20 mg/kg. It also gave an IC50 ratio (HeLa) of 16.
In the case of COC1=CC(=O)C2=C(C1=O)[C@@H](COC(N)=O)[C@@]1(OC)[C@@H]3[C@H](CN21)N3C (stereo not given in full), the ED50 (Mus musculus [1]) is reported as 7.1 mg/kg, the T/C (Mus musculus [2]) is reported as 0.36 and the OD [3] is reported as 10 mg/kg. For the same molecule, the IC50 ratio (HeLa) was 0.29.
CO[C@@]12[C@H](COC(N)=O)C3=C(C(=O)C=C(N)C3=O)N1C[C@H]1[C@@H]2N1C (stereo not given in full) gave an ED50 (Mus musculus [1]) of 8.4 mg/kg, a T/C (Mus musculus [2]) of 0.08 and an OD [3] of 20 mg/kg. For the same molecule, the IC50 ratio (HeLa) was 16.
Molecule CO[C@@]12[C@H](COC(N)=O)C3=C(C(=O)C(C)=C(N)C3=O)N1C[C@H]1[C@@H]2N1C (stereo not given in full) [PORFIROMYCIN] has an ED50 (Mus musculus [1]) of 16 mg/kg, a T/C (Mus musculus [2]) of 0.23 and an OD [3] of 40 mg/kg. It also gave an IC50 ratio (HeLa) of 9.5.
Molecule CO[C@@]12[C@H](COC(N)=O)C3=C(C(=O)C(Br)=C(N)C3=O)N1C[C@H]1[C@@H]2N1C (stereo not given in full) has a T/C (Mus musculus [2]) of 0.63, an OD [3] of 4 mg/kg and an IC50 ratio (HeLa) of 1.9.
In the case of COC1=CC(=O)C2=C(C1=O)[C@@H](COC(N)=O)[C@@]1(OC)[C@H]3N[C@H]3CN21, the ED50 (Mus musculus [1]) is reported as 1.6 mg/kg, the T/C (Mus musculus [2]) is reported as 0.45 and the OD [3] is reported as 2 mg/kg. It also gave an IC50 ratio (HeLa) of 0.3.
Work on COC1=C(C)C(=O)C2=C(C1=O)[C@H](COC(N)=O)[C@@]1(O)[C@@H]3[C@H](CN21)N3C (stereo not given in full) [MITOMYCIN B] yielded an ED50 (Mus musculus [1]) of 2.8 mg/kg, a T/C (Mus musculus [2]) of 0.37 and an OD [3] of 4 mg/kg. It also gave an IC50 ratio (HeLa) of 0.29.
